# HSF1 inhib – HSF1 inhibition; AID 2098; NIH3T3-HGL HSE-luciferase, MG132-induced, luminescence 8 h; hits give low values; 300,000 tested, 0.77% active; activity change, negative = inhibition, % at 7.5 µM (by protocol);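 active means more than half of replicate wells show activity change below -50%, luminescence cut by over half; inconclusive means some wells, but at most half, below -50%; inactive means no replicate well below -50%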;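 further: luciferase reports HSF-1 transcriptional activity via heat shock element; 0% = median of DMSO wells and -100% = zero luminescence signal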
# HCV core dimer – HCV core protein dimerization inhibition; TR-FRET GST/Flag-core106 dimerization, 1536-well; inhibition, % at 5 µM; 300,000 tested, 0.33% active; AID 1899;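 active means inhibition above the mean of all tested compounds plus 3 SD, set per screening campaign, cut at about 45% in these data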
#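 Assay system: Tagged HCV core106 pair (GST and Flag) | Buffer or medium: KF-containing HEPES buffer, pH 7.45, DTT, CHAPS, BSA | Also added: Eu donor and XL665 acceptor anti-tag antibodies | Dosing: One concentration, 5 µM, in 0.5% DMSO | Timing: 4 h at 22.5 °C | Technique: TR-FRET 671 and 617 nm emission | Repeats: Singlicate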
# PHOSPHO1 block – blocks human PHOSPHO1 phosphatase activity. Q8TCT1. recombinant PHOSPHO1, absorbance phosphatase assay. inhibition, % at 13.3 µM. 290,000 tested, 1.1% active. AID 1565; in the data active means inhibition above about 60%
# Target sequence (Q8TCT1 whole entry, looked up): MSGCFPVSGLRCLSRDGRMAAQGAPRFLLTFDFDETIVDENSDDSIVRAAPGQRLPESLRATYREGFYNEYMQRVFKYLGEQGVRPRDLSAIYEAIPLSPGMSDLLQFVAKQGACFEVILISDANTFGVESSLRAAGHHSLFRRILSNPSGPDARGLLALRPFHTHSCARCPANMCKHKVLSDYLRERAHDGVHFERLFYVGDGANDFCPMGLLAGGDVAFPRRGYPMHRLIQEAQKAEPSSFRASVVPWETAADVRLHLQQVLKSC
# ALR inh – inhibitors of human sulfhydryl oxidase ALR | P55789 | purified ALR, DTT oxidation, H2O2 HRP-luminol luminescence | inhibition, % (concentration not given with the values) | 290,000 tested, 3.8% active | AID 485317;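 active means mean replicate inhibition above about 79%, with every replicate also reaching it, limit read from the data; inconclusive means only one of the two criteria met; inactive means mean below limit and not every replicate reaching it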
# Target sequence (P55789 whole entry, looked up): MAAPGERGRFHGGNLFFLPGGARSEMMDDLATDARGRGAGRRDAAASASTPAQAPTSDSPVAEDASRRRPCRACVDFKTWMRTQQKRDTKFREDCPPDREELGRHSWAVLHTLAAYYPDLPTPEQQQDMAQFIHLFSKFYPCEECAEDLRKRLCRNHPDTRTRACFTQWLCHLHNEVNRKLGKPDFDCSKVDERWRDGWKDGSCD
# HSF1 activator – increases HSF-1 driven luciferase reporter signal. AID 504408. NIH3T3-HGL HSF-1 luciferase reporter, MG132, 8 h; 100% = twice DMSO control signal. activation, % at 9 µM. 300,000 tested, 1.7% active;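 active means mean replicate activation of at least 50% with a set share of replicates each reaching 50%; inconclusive means only one of those two conditions met; inactive means mean below 50% and too few replicates reaching it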;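 further: 0% = median of the neutral control wells and 100% = twice that signal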
# AI-2 QS modul – modulates the Vibrio harveyi AI-2 quorum sensing system; Vibrio harveyi JMH597 AI-2 luminescence/OD600 ratio, 9 h; hits give low values; strain lacks LuxN and CqsS sensors; 0 = neutral-control median; activity change, % at 7.5 µM; 300,000 tested, 0.4% active; AID 2094; in the data active means activity change below about -75%, passing the limit was not always enough; inconclusive means no clear call, values can overlap the other calls;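 further: luminescence divided by OD600 gain over 9 h not by final OD600 alone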
# Numbers without * were called inactive; ? = inconclusive; . = not tested or not shown. Sampled rows, rich in hits. Any-hit rate of the full collection: about 6.8%.
SMILES,HSF1 inhib,HCV core dimer,PHOSPHO1 block,ALR inh,HSF1 activator,AI-2 QS modul
CCCC(=O)NC(=S)Nc1cccc(C(C)=O)c1,17,-10,6,.,28,-78*
COc1cc(C)nc(NC(=O)NC(=O)c2ccc(C(F)(F)F)cc2)n1,-3,3,24,-3,4,7
Cc1cccc(NC(=O)CSc2nnc(CNC(=O)c3ccco3)n2C)c1,-2,1,36,-9,3,17
Cc1ccc(-c2nc(=S)c3c(n2Cc2ccco2)CCCC3)cc1,.,.,34,.,.,.
Cc1ccc(N2C(=O)N(CC(=O)Nc3cc(F)ccc3C)C(=O)C2C)cc1 (stereo unspecified),-30,-2,.,1,-48,.
CC1(C)C2CCC1(CS(=O)(=O)N1CCN(c3ccc(F)cc3)CC1)C(=O)C2 (stereo unspecified),10,-1,45,1,-1,34
CCn1ncc(CNC(=O)C2(C)CC2(Cl)Cl)c1C (stereo unspecified),0,-3,-9,1,3,13
NS(=O)(=O)c1ccc(CCNC(=O)CSc2ccc3ccccc3c2)cc1,-1,-12,32,99*,-4,23
CCC(=O)NNC(=O)CSc1nnc(-c2ccccc2)c(-c2ccccc2)n1,-74*,-11,44,40,-78,-6
CN(Cc1ccccc1)C(=O)CCC1CCN(C(=O)CCC(F)(F)F)CC1,12,-6,25,.,38,10
O=C(CCCNc1ccccc1)N/N=C/c1cccs1,3,-3,45,98*,5,17
COc1ccc(C(=O)N2CCCC(Nc3ccc(F)c(F)c3)C2)c(OC)n1 (stereo unspecified),12,11,24,20,20,23
CCC(C(=O)NC1CCCCC1)N(Cc1cccs1)C(=O)c1snc(C(N)=O)c1N (stereo unspecified),-1,-3,40,-1,1,32
O=C(O)CSc1nnnn1-c1ccc2c(c1)OCCO2,23,-1,1,-9,70*,26
N#Cc1c(SCC(=O)Nc2nc3ccc(Br)cc3s2)sc2c(O)cc(=O)[nH]c12,-5,-44,0,99*,-5,36
COc1cccc2cc(-c3csc(NC(=O)CCC(=O)NCCCN4CCC(C)CC4)n3)c(=O)oc12,28,-2,25,9,41,3
CCn1c(C)nc2cc(-c3nc4n(n3)Cc3ccccc3-4)ccc21,-93*,4,18,-5,-93,0
Cc1ccc(C)c(NC(=O)C2CCN(S(=O)(=O)c3ccc4c(c3)NC(=O)CO4)CC2)c1,-3,-9,28,-2,-4,-13
COC(CNC(=O)C(=O)Nc1cc2c3c(c1)CC(=O)N3CCC2)OC,-1,4,19,-3,7,21
N#C/C(N=Nc1ccccc1O)=N\Nc1ccccc1O,9,-56,.,99*,17,24
Cc1ccc(-c2cccc(CN3CCN(C4CCN(C(C)C)CC4)C(CCO)C3)c2)o1 (stereo unspecified),-5,-6,14,0,3,18
COc1ccc(C(=O)NNC(=S)NC(=O)c2ccc(Br)o2)cc1OC,-2,-3,-68,86*,3,32
O=C(NC(=S)NCc1ccccc1)C1CCCCC1,1,8,51,-1,-5,9
CCOC(=O)C(=O)Nc1ccc(Oc2ccccc2)cc1,-5,2,6,0,0,27
O=C1C2C3CCCC3=C3CCCC3C2C(=O)N1c1ccc(Cl)cc1 (stereo unspecified),3,52*,-3,8,9,24
SMILES,HSF1 inhib,HCV core dimer,PHOSPHO1 block,ALR inh,HSF1 activator,AI-2 QS modul
C/C(=N\NC(=O)Cc1csc(N2CCOCC2)n1)c1ccc(Cl)c(Cl)c1,-4,-1,-27,.,-12,-1
COC(=O)CN(C)C(=O)c1ccccc1OC1CCN(S(C)(=O)=O)CC1,-3,-3,-6,.,10,?
NNC1=N[C@H]2CS(=O)(=O)C[C@H]2S1,2,-3,-9,-15,20,6
Cc1ccc(NC(=O)COc2ccc(Br)cn2)cc1,-6,3,49,-21,1,-18
CCc1c(C)c2cc(Cl)c(O)c(CN3CCCCC3)c2oc1=O,3,5,10,98*,-14,24
Cc1ccccc1OCC(=O)Nc1ccc(NC(=O)c2ccco2)cc1,1,-6,67*,-15,-10,6
COC1CCCN(C(=O)c2ccc(OC3CCN(CCc4ccccc4)CC3)cc2)C1 (stereo unspecified),-74*,-2,-12,-11,-77,42
C[C@@]12CCC3[C@@](CCC4[C@@]3(C)CCC[C@@]4(C)C(=O)N3CCOCC3)(CC1=O)C2 (stereo partly specified),.,.,.,-1,.,.
S=c1nc(-c2ccccc2)c(-c2ccccc2)n[nH]1,-2,4,-87,86*,4,-2
CC(C)(C)c1ccc(NNC(=O)C2CCC2)cc1,-3,0,3,-4,12,25
Cc1nnc2sc(SCc3cccc(Cl)c3)nn2c1=O,17,-2,37,100*,36,7
COc1cccc(C2(O)CC(C(F)(F)F)=NN2C(=O)c2ccccn2)c1 (stereo unspecified),19,3,37,-2,20,5
O=C(NCc1ccncc1)c1ccc(Cn2cc(C(F)(F)F)ccc2=O)cc1,-3,-2,60*,-9,7,10
O=C(Nc1ccc2c(c1)OCCO2)c1cc2ccccc2o1,15,-5,4,-3,61*,10
O=C(NCCc1ccccc1)C(c1cccs1)N(C(=O)CCl)c1ccc(Cl)cc1 (stereo unspecified),-95*,2,-2,5,-96,23
O=C1CC(N2CCc3ccccc32)C(=O)N1c1ccc(F)cc1 (stereo unspecified),3,-4,8,99*,-8,11
CCN1CCCC1CN(Cc1cc2ccc(C)cc2[nH]c1=O)C(=S)Nc1cccc(OC)c1 (stereo unspecified),14,2,-2,-17,60*,6
CCCCn1nc(C(=O)N(C)CC(=O)Nc2ccc(F)c(F)c2F)ccc1=O,.,.,.,15,.,.
c1ccc2c(c1)CC/C2=N/Nc1nc2ccccc2[nH]1,13,-9,-21,99*,51*,8
CCOc1cc(/C=N/NC(=O)C(=O)N2CCCC2)ccc1O,-8,-3,20,99*,2,23
CCOC(=O)N1CCN(S(=O)(=O)c2ccc(C(=O)N(CCCN(C)C)c3nc4ccc(Cl)cc4s3)cc2)CC1,-1,-9,63*,-3,-1,-3
COCCNC(=O)CCC(=O)NNc1nc2ccccc2c2nc(-c3ccccc3)nn12,16,-7,1,12,24,19
O=[N+]([O-])c1ccc(Sc2cccc3cccnc23)c([N+](=O)[O-])c1,-1,6,87*,-2,33,19
Oc1sc(C=Nc2ccc(F)cc2)c2ccccc12,18,-25,65*,57,24,-2

# Compound activity (PubChem BioAssay)
